Measured values from ChEMBL document CHEMBL4311980, “Discovery of 2-isoxazol-3-yl-acetamide analogues as heat shock protein 90 (HSP90) inhibitors with significant anti-HIV activity” (Eur J Med Chem, 2019).
Activity calls are given as the source filed them. The rule behind the calls is not given here.

Experiments:
[1] = Cytotoxicity against human TZM-bl cells assessed as maximum non-cytotoxic concentration after 48 hrs by MTT assay; type: cell-based; conditions: read-out: MNCC
In short: (§1)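 Cells were seeded at 25,000/well in complete medium with compound at different concentrations, with untreated and DMSO controls, and incubated 48 h. MTT (5 mg/mL stock) was added for 4 h at 37 °C in the dark. Formazan was dissolved in isopropanol and A570 read. CC50 and highest non-cytotoxic concentration were derived from this assay.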

[2] = system: Human immunodeficiency virus 1; assay: Antiviral activity against HIV-1 NL4-3 infected in human TZM-bl cells assessed as reduction in viral replication at 1000 nM measured at 48 hrs post-infection by steady-glo reporter gene assay relative to control; type: functional; conditions: Human immunodeficiency virus 1, NL4-3, TZM-bl
In short: (§2)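 TZM-bl cells (0.15×10^6/well) were infected with 0.5 MOI HIV-1 NL4-3 12 h after seeding and treated at the highest non-cytotoxic concentration, which was set by MTT assay. At 48 h post-infection, cells were lysed and mixed 1:1 with Steady-Glo substrate, and luminescence was read.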

HIV-1 M:B [3] = assay: Antiviral activity against R5 tropic HIV-1 subtype-B ADA infected in human PBMC assessed as suppression of viral replication by measuring reduction in p24 level measured at 72 hrs post-infection by ELISA; type: functional
In short: (§3)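 Cells were incubated with 0.5 MOI virus in the presence of polybrene at 37 °C for 4 h with intermittent mixing, then washed and plated in complete RPMI-1640. Compound added at different concentrations, with untreated and DMSO controls. PBMC were PHA-activated. Supernatant p24 measured by capture ELISA (A450) at 72 h. % inhibition calculated relative to untreated cells.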

[4] = system: Human immunodeficiency virus 1; assay: Antiviral activity against HIV-1 subtype C isolate indeiC infected in human PBMC cells assessed as suppression of viral replication by measuring reduction in p24 level measured at 72 hrs post-infection by ELISA; type: functional, organism-based; in short: as §3
[5] = Ratio of therapeutic index for compound to therapeutic index of AZT
HIV-1 M:B [6] = assay: Antiviral activity against X4 tropic HIV-1 subtype-B 3B infected in human PBMC assessed as suppression of viral replication by measuring reduction in p24 level measured at 72 hrs post-infection by ELISA; type: functional; in short: as §3
HIV-1 M:B [7] = assay: Antiviral activity against R5 tropic HIV-1 subtype-B ADA infected in human CEM-GFP cells assessed as suppression of viral replication by measuring reduction in p24 level measured at 72 hrs post-infection by ELISA; type: functional, cell-based; in short: as §3
[8] = Cytotoxicity against human CEM-GFP cells assessed as reduction in cell viability after 48 hrs by MTT assay; type: cell-based; in short: as §1
[9] = Therapeutic index, ratio of CC50 for human Jurkat J6 cells to IC50 for antiviral activity against HIV-1 NL4-3 infected in human Jurkat J6 cells; type: toxicity, cell-based; conditions: read-out: Ratio CC50/IC50
In short: (§4)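 IC50 was determined from p24 ELISA 72 h after 0.5 MOI HIV-1 NL4-3 infection with compound at different concentrations. Therapeutic index = CC50/IC50.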

[10] = system: Human immunodeficiency virus 1; assay: Antiviral activity against HIV-1 NL4-3 infected in human Jurkat J6 cells assessed as suppression of viral replication by measuring reduction in p24 level measured at 72 hrs post-infection by ELISA; type: functional, organism-based; conditions: Human immunodeficiency virus 1, Jurkat; in short: as §3
[11] = Therapeutic index, ratio of CC50 for human PBMC to IC50 for antiviral activity against HIV-1 NL4-3 infected in human PBMC; type: toxicity; conditions: read-out: Ratio CC50/IC50; in short: as §4
[12] = Therapeutic index, ratio of CC50 for human U937 cells to IC50 for antiviral activity against HIV-1 NL4-3 infected in human U937 cells; type: toxicity, cell-based; conditions: read-out: Ratio CC50/IC50; in short: as §4
[13] = system: Human immunodeficiency virus 1; assay: Antiviral activity against HIV-1 NL4-3 infected in CEM-GFP cells assessed as reduction in HSP90 expression measured at 72 hrs post-infection by immunoblotting analysis; type: functional, organism-based
In short: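 CEM-GFP cells were infected with 0.5 MOI HIV-1 NL4-3 with or without compound, with DMSO as vehicle control. At 72 h post-infection, HSP90 protein was measured by immunoblotting and quantified by densitometry.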

[14] = target: Heat shock protein HSP90 (Homo sapiens) (UniProt P07900+P08238); assay: Inhibition of HSP90 (unknown origin) expressed in HEK-293T cells assessed as reduction in Tat-mediated transactivation at 1 uM measured at 48 hrs post-transfection by LTR-driven luciferase reporter gene assay; type: cell-based
In short: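 HEK-293T cells were co-transfected with p-LTR-Luc and Tat using PEI in the presence or absence of compound. At 48 h post-transfection, cells were harvested and luminescence and fluorescence were measured.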

[15] = Ratio of therapeutic index for compound to therapeutic index of AUY922
[16] = system: Human immunodeficiency virus 1; assay: Antiviral activity against HIV-1 NL4-3 infected in human CEM-GFP cells assessed as suppression of viral replication by measuring reduction in p24 level measured at 72 hrs post-infection by ELISA; type: functional, organism-based; conditions: Human immunodeficiency virus 1, NL4-3, CEM-GFP; in short: as §3
[17] = system: Human immunodeficiency virus 1; assay: Antiviral activity against 0.01 to 0 1 MOI HIV-1 NL4-3 infected in human CEM-GFP cells assessed as suppression of viral replication by measuring reduction in p24 level at 1 uM measured at 72 hrs post-infection by ELISA; type: functional, organism-based
In short: (§5)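 Cells infected with HIV-1 NL4-3 at MOI 0.01, 0.1 or 1 in the presence of polybrene at 37 °C for 4 h. Cells then washed in serum-free RPMI-1640 and plated in complete RPMI-1640 with compound at its highest non-cytotoxic concentration. Untreated and DMSO controls. Supernatant p24 measured by antigen-capture ELISA (A450) at 72 h post-infection. % inhibition = (untreated − treated p24)/untreated p24 × 100.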

[18] = system: Human immunodeficiency virus 1; assay: Antiviral activity against HIV-1 NL4-3 infected in human U937 cells assessed as suppression of viral replication by measuring reduction in p24 level measured at 72 hrs post-infection by ELISA; type: functional, organism-based; conditions: Human immunodeficiency virus 1, U-937, 72 h; in short: as §3
[19] = Cytotoxicity against human Jurkat J6 cells assessed as reduction in cell viability after 48 hrs by MTT assay; type: cell-based; in short: as §1
[20] = Therapeutic index, ratio of CC50 for human CEM-GFP cells to IC50 for antiviral activity against HIV-1 NL4-3 infected in human CEM-GFP cells; type: toxicity, cell-based; conditions: read-out: Ratio CC50/IC50; in short: as §4
[21] = target: Protease (Human immunodeficiency virus 1) (UniProt Q9YQ12); assay: Inhibition of HIV-1 protease at 1 uM using synthetic peptide as substrate after 15 mins by fluorimetric based assay
In short: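 Cell-free fluorometric protease kit. HIV-1 protease was diluted in reaction buffer and loaded at 10 nmol/well with or without compound. Indinavir served as positive control, with untreated and DMSO controls. Fluorescence (Ex/Em 330/450 nm) was read 15 min after addition. n = 3.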

[22] = system: Human immunodeficiency virus 1; assay: Antiviral activity against R5X4 tropic HIV-1 subtype-B 89.6 infected in human PBMC assessed as suppression of viral replication by measuring reduction in p24 level measured at 72 hrs post-infection by ELISA; type: functional, organism-based; conditions: M:B_89.6; in short: as §3
[23] = system: Human immunodeficiency virus 1; assay: Antiviral activity against R5X4 tropic HIV-1 subtype-B 89.6 infected in human CEM-GFP cells assessed as suppression of viral replication by measuring reduction in p24 level measured at 72 hrs post-infection by ELISA; type: functional, organism-based; conditions: M:B_89.6; in short: as §3
[24] = system: Human immunodeficiency virus 1; assay: Antiviral activity against 0.01 to 0 1 MOI HIV-1 NL4-3 infected in human PBMC assessed as suppression of viral replication by measuring reduction in p24 level at 1 uM measured at 72 hrs post-infection by ELISA; type: functional, organism-based; in short: as §5
HIV-1 M:B [25] = assay: Antiviral activity against X4 tropic HIV-1 subtype-B 3B infected in human CEM-GFP cells assessed as suppression of viral replication by measuring reduction in p24 level measured at 72 hrs post-infection by ELISA; type: functional, cell-based; in short: as §3
[26] = Cytotoxicity against human U937 cells assessed as reduction in cell viability after 48 hrs by MTT assay; type: cell-based, U-937; in short: as §1
[27] = Cytotoxicity against human PBMC assessed as reduction in cell viability after 48 hrs by MTT assay; type: cell-based; in short: as §1
[28] = system: Human immunodeficiency virus 1; assay: Antiviral activity against HIV-1 subtype C isolate indeiC infected in human CEM-GFP cells assessed as suppression of viral replication by measuring reduction in p24 level measured at 72 hrs post-infection by ELISA; type: functional, organism-based; in short: as §3
[29] = system: Human immunodeficiency virus 1; assay: Antiviral activity against HIV-1 NL4-3 infected in human PBMC assessed as suppression of viral replication by measuring reduction in p24 level measured at 72 hrs post-infection by ELISA; type: functional, organism-based; conditions: Human immunodeficiency virus 1, 72 h; in short: as §3
[30] = target: Human immunodeficiency virus type 1 reverse transcriptase (Human immunodeficiency virus 1) (UniProt Q72547); assay: Inhibition of HIV-1 reverse transcriptase RNA-dependent DNA polymerase activity assessed as reduction in biotin-dUTP incorporation at 1 uM using poly(A)/oligo (dT)15 as template/primer by ELISA
In short: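 RNA-dependent DNA polymerase activity of HIV-1 RT was tested with a colorimetric reverse transcriptase kit. Nevirapine served as positive control, with untreated and DMSO vehicle wells. Compound was tested at its highest non-cytotoxic concentration. n = 3.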

[31] = system: Human immunodeficiency virus 1; assay: Antiviral activity against HIV1 NL4-3 infected in human TZM-bl cells assessed as reduction in viral replication at 100 nM measured at 48 hrs post-infection by steady-glo reporter gene assay relative to control; type: functional; conditions: Human immunodeficiency virus 1, NL4-3, TZM-bl; in short: as §2

Protease (Human immunodeficiency virus 1), sequence (Q9YQ12 as listed by the source): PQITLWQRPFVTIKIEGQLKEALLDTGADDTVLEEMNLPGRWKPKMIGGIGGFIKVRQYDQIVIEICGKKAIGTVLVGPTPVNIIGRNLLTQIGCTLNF

Structure (SMILES): O=C(Cc1cc(-c2ccccc2)on1)Nc1ccc(O)cc1
- MNTC at 48 h [1]: 1000 nM
- inhibition at 1 µM [2]: 13.4%

Structure (SMILES): O=C(Cc1cc(-c2ccco2)on1)Nc1ccc(O)cc1
- MNTC at 48 h [1]: 1000 nM
- inhibition at 1 µM [2]: 53.1%

Structure (SMILES): CC(C)NC(=O)Cc1cc(-c2ccccc2)on1
- inhibition (HIV-1 M:B [3]): Active
- inhibition [4]: Active
- Ratio [5]: 1.5
- inhibition (HIV-1 M:B [6]): Active
- inhibition (HIV-1 M:B [7]): Active
- MNTC at 48 h [1]: 1000 nM
- CC50 at 48 h [8]: 65.6 µM
- selectivity ratio [9]: 1140
- IC50 [10]: 0.0527 µM
- selectivity ratio [11]: 1210
- selectivity ratio [12]: 1070
- Activity [13]: Active
- inhibition [14]: Active
- Ratio [15]: 3.5
- IC50 [16]: 0.0395 µM
- inhibition [17]: Active
- inhibition at 1 µM [2]: 85%
- IC50 [18]: 0.053 µM
- CC50 at 48 h [19]: 60.3 µM
- selectivity ratio [20]: 1660
- inhibition [21]: inactive
- inhibition [22]: Active
- inhibition [23]: Active
- inhibition [24]: Active
- inhibition (HIV-1 M:B [25]): Active
- CC50 at 48 h [26]: 56.6 µM
- CC50 at 48 h [27]: 67.9 µM
- inhibition [28]: Active
- IC50 [29]: 0.0562 µM
- inhibition [30]: inactive

Structure (SMILES): COC(=O)c1ccc(NC(=O)Cc2cc(-c3ccccc3)on2)cc1
- MNTC at 48 h [1]: 100 nM
- inhibition at 0.1 µM [31]: 27.7%

Structure (SMILES): CCNC(=O)c1noc(-c2cc(C(C)C)c(O)cc2O)c1-c1ccc(CN2CCOCC2)cc1 [LUMINESPIB]
- MNTC at 48 h [1]: 1000 nM
- CC50 at 48 h [8]: 31.1 µM
- IC50 [16]: 0.0663 µM
- inhibition at 1 µM [2]: 88.3%
- selectivity ratio [20]: 470
